Measurements taken from paper PMC5499931 (OncoTargets and therapy, 2017).
Entries after “also recorded” stand apart in the source; their conditions may differ. *1 amine or outer side, *2 acyl side, *3 side chain or, on linkers, in order; H or OH if unused. Where a SMILES comes first, the peptide text is derived from it. Side-chain parts run from the residue outwards. [ ]: non-standard residue; d: D form. The star is where a group is joined. Ethylenediamine = C(CN[*:2])N[*:1]; Hyp = O=C(O)[C@@H]1C[C@@H](O)CN1; Phg = N[C@H](C(=O)O)c1ccccc1; CO = O=C([*:1])[*:2]; Bn = c1ccc(C*)cc1

Assays:
[1] = system: patients with advanced NETs; assay: MTD/dose-limiting toxicity; format: in vivo, human; settings: 80 and 120 mg; first two treatment cycles
How it was run: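 Dose escalation in cohorts of 3–6 patients, starting at 80 mg IM every 28 days. Later doses were chosen in 20 mg multiples by a two-parameter Bayesian logistic regression model with overdose control. Intra-patient escalation was not allowed; de-escalation was permitted. DLT window was the first two 28-day cycles. Evaluable patients had two injections with sufficient safety evaluation, or a DLT. MTD was defined as the highest dose with expected DLT in ≤33%.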

[2] = Pasireotide plasma concentrations; format: in vivo; settings: human, im
[3] = system: patients with advanced NETs; assay: AEs regardless of study drug relationship; format: in vivo, human
How it was run: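 Open-label, multicentre phase I in adults with advanced, well- or moderately differentiated NETs progressing within the prior 12 months; HbA1c >7.0% excluded. Test compound given as long-acting IM injection every 28 days. Safety set was everyone receiving at least one dose, grouped by first dose received. AEs coded by MedDRA 18.0; laboratory abnormalities graded by CTCAE 3.0.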

[4] = system: patients with advanced NETs; assay: Bradycardia; format: in vivo, human; settings: for Odds ratio [95% CI] of bradycardia (HR <40 bpm) for a 1.5-fold increase in pasireotide concentration: logistic regression, not statistically significant
How it was run: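 HR recorded by 24-hour Holter on Cycle 1 Day 1 and Cycle 2 Day 1 in all patients. Bradycardia, defined as minimum HR <40 bpm, was analysed by pooling vital signs, 12-lead ECG and Holter data. Post hoc review covered dose-escalation cohorts plus the 120 mg expansion cohort. Dosing was IM every 28 days.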

[5] = system: patients with advanced carcinoid syndrome refractory to octreotide LAR; settings: pasireotide LAR 60 mg vs octreotide LAR 30 mg; cited from earlier work

Molecule	Protocol-defined dose-limiting toxicities (DLTs) [1]	Cmax ([2]; 80 mg)	Cmax ([2]; 120 mg)	AEs of any grade, patients ([3]; 80 mg)	AEs, Total ([3]; 80 mg i.m./28 days (n=13), Grade 3/4)	AEs, Total ([3]; 80 mg i.m./28 days (n=13), all grade)	AEs of any grade, patients ([3]; 120 mg)	AEs, Total ([3]; 120 mg i.m./28 days (n=16), Grade 3/4)	AEs, Total ([3]; 120 mg i.m./28 days (n=16), all grade)	AEs, Total ([3]; all patients, 80 or 120 mg (N=29), Grade 3/4)	AEs, Total ([3]; all patients, 80 or 120 mg (N=29), all grade)	Incidence of bradycardia (HR <40 bpm) ([4]; 120 mg (5/16), Holter assessment, post hoc)	Odds ratio [95% CI] of bradycardia (HR <40 bpm) for a 1.5-fold increase in pasireotide concentration ([4]; day time (6 am through 10 pm))	Odds ratio [95% CI] of bradycardia (HR <40 bpm) for a 1.5-fold increase in pasireotide concentration ([4]; night time (10 pm through 6 am))	Tumor control rate at month 6 [5]
NCCCC[C@@H]1NC(=O)[C@@H](Cc2c[nH]c3ccccc23)NC(=O)[C@H](c2ccccc2)NC(=O)[C@@H]2C[C@@H](OC(=O)NCCN)CN2C(=O)[C@H](Cc2ccccc2)NC(=O)[C@H](Cc2ccc(OCc3ccccc3)cc2)NC1=O [Pasireotide LAR, pasireotide] (cyclo([Hyp]([CO-Ethylenediamine])[Phg][dW]KY(Bn)F))	No protocol-defined dose-limiting toxicities; also recorded: no protocol-defined DLTs	0.0137 ± 0.0115 µg/mL	0.0232 ± 0.0314 µg/mL	92%	9 (69.2) n (%)	12 (92.3) n (%)	100%	11 (68.8) n (%)	16 (100) n (%)	20 (69.0) n (%)	28 (96.6) n (%)	31%	1.67 [0.38–7.34]	2.02 [0.49–8.29]	–
octreotide [octreotide LAR]	–	–	–	–	–	–	–	–	–	–	–	–	–	–	46.2%
